Bioassay records deposited in PubChem BioAssay by several laboratories.
Sampled rows, rich in hits. Any-hit rate of the full collection: about 5.3%.
Plk1 PBD FP – Plk1 (human) PBD binding inhibition; inhibition, %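 (tested at about 20 µM)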; Plk1 PBD phosphopeptide binding, fluorescence polarization; 0.13% of 97,000 active; in the data active means inhibition above about 34%, passing the limit was not always enough
Cav3 T inh – inhibitors of human Cav3.2 T-type calcium channel. B-score at 10 µM. AID 449739. O95180. Cav3.2-expressing cells, Fluo-4 calcium fluorescence FDSS; stronger effect = lower value. 4% of 100,000 active;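 active means single-dose well whose peak fluorescence ratio is a statistical outlier from its plate by either plate-standardised score or position-corrected B-score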
PLK1 inh – PLK1 (human) kinase inhibition; P53350; inhibition, % at 10 µM; recombinant PLK1 kinase, TR-FRET peptide phosphorylation; AID 619; 0.53% of 97,000 active;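 active means inhibition of 50% or more in the single-concentration screen; inactive means inhibition below 50%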;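 further: 0% = DMSO max control and 100% = H-89 dihydrochloride min control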
FAK inh – FAK (human) kinase inhibition; Q05397; biochemical FAK kinase activity assay; inhibition, %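 (tested at 7 µM)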; 0.84% of 97,000 active; AID 727;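 further: 0% = DMSO and 100% = reference compound high control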
HIV Rev-RRE inh – inhibitors of HIV-1 Rev-RRE RNA interaction; P05866; 0.79% of 97,000 active; Rev peptide-RRE RNA binding, FRET; inhibition, % at 8 µM;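 active means inhibition above the screen-wide mean plus 3 SD, cut at about 35% in these data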;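 further: 0% = median DMSO wells and 100% = median Neomycin B control wells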
Target sequence (P05866 whole entry, looked up): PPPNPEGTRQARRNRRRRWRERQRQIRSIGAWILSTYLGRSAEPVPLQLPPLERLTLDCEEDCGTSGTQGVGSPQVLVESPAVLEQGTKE
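assay system = Cy5-tagged RRE RNA duplex with fluorescein-tagged Rev peptide | incubation = 5 + 15 min at 25 °C | also added = labelled Rev peptide | measure = % inhibition of FRET ratio versus controls | benchmarks = DMSO wells as 0% and neomycin B wells as 100% inhibition | measured by = FRET fluorescence readout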
EphB4 ephrin blk – antagonists of human EphB4-ephrin-B2 interaction; AID 720; P54760; 0.15% of 97,000 active; inhibition, % at 7 µM; EphB4 LBD / TNYL-RAW-Alexa532 peptide, fluorescence polarization;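 active means inhibition above the screen-wide mean inhibition plus 3 SD, cut at about 15% in these data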;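 further: 0% = DMSO wells and 100% = excess unlabeled TNYL-RAW peptide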
PLK1 confirm – PLK1 (human) kinase inhibition, confirmed | shares compounds with PLK1 inh | recombinant PLK1 kinase, TR-FRET peptide phosphorylation | inhibition, % at 10 µM | 20% of 210 active | AID 744;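 active means inhibition at or above 50% in each of two repeat confirmation tests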;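 further: 0% = DMSO max control and 100% = H-89 kinase-blocked min control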
Plk1 interf – Plk1 assay compound interference counter-screen hit | AID 756 | shares compounds with PLK1 inh | Plk1 TR-FRET assay interference, compound added post-reaction | inhibition (interference), % at 10 µM | 210 tested, under 10 active;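 active means both duplicate runs show 50% or greater inhibition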;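 further: 0% = DMSO max control and 100% = H-89 min control inhibited reaction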
FAK inh conf – FAK (human) inhibition confirmed | shares compounds with FAK inh | FAK kinase biochemical inhibition assay | inhibition, % at 7 µM | 28% of 750 active
Numbers without * were called inactive; . = not tested or not shown. Unless noted, no stated cut-off is given here; in the data, active means inhibition above about 19%; inactive means the rest.

SMILES	Plk1 PBD FP	Cav3 T inh	PLK1 inh	FAK inh	HIV Rev-RRE inh	EphB4 ephrin blk	PLK1 confirm	Plk1 interf	others
Nc1[nH]ncc1C(=O)Nc1cccc(C(F)(F)F)c1	0	-0.29	78*	3	1	-3	75*	-54
CCOC(=O)c1c(-c2ccc(C)cc2)csc1NC(=O)C1CC=CCC1C(=O)O (centres undefined)	-30	.	-3	6	4	6	.	.
O=C(Nc1ncc2c(n1)-c1ccccc1CC2)c1ccc(Cl)cc1	-10	-1.6	123*	11	5	1	12	-46
Cc1nn(C)cc1/C=N/NC(=O)C(C)(C)Oc1ccc(Cl)cc1	6	0.8	-15	1	4	3	.	.
C=CCSc1nc(-c2ccccc2)c2cc(Cl)ccc2n1	13	-0.011	78*	3	23	-1	-9	-51
COc1ccc(C(=O)CSc2nnc(COc3ccc(C#N)cc3)n2-c2ccccc2)cc1	-15	-0.0068	6	-1	4	-11	.	.
O=C1C=C(c2cccc(O)c2)CCC1	.	1.1	.	.	.	.	.	.
O=C(c1ccc(CS(=O)(=O)c2ccc(Br)cc2)o1)N1CCCCCC1	3	-0.39	-18	5	7	2	.	.
Cc1c(NC(=O)C(C)N2C(=O)c3ccccc3C2=O)c(=O)n(-c2ccccc2)n1C (centres undefined)	4	0.19	-5	3	-1	0	.	.
O=C(CC1Oc2ccccc2NC1=O)NC1CC1 (centres undefined)	-10	.	-1	1	4	4	.	.
N#Cc1c(NC(=O)CSc2ncnc3sccc23)oc(-c2ccco2)c1-c1ccco1	-4	-2.5	77*	22*	31	-1	-9	-53	FAK inh conf=1
C=CCn1c(N)c(C(=O)NCC2CCCO2)c2nc3ccccc3nc21 (centres undefined)	0	-2.3	-12	11	11	2	.	.
CCOC(=O)c1c(C)n(C)c2ccc(OCC(O)CN3CCN(C)CC3)cc12 (centres undefined)	9	-1.6	75*	3	11	3	-7	-44
Cn1c(Sc2ccc(Br)cc2)c(C=O)c2ccccc21	-21	0.13	-7	1	6	-1	.	.
Cc1cc(N)ccc1N1CCCC1	11	0.79	80*	74*	0	13	20	-24	FAK inh conf=58*
CC1=NN(c2ccc(C(=O)OC(C)C)cc2)C(=O)/C1=C\C=C\c1ccco1	-14	0.19	-10	-3	-1	1	.	.
Cc1ccccc1NC(=O)c1cc(S(=O)(=O)c2ccccc2)ccc1Cl	-12	-1.8	15	0	5	5	.	.
NC1=CC(=O)c2cccc3cccc1c23	17	-2.6	78*	16	56*	13	21	-17
COC(=O)CSc1nc2cc(OC)ccc2cc1C#N	-5	0.53	87*	2	8	-11	-8	-53
CCOc1ccc(C2c3c(oc4ccccc4c3=O)C(=O)N2CCCN2CCOCC2)cc1OCC (centres undefined)	5	0.48	74*	-1	8	0	-3	-54
c1ccc2[nH]c(CSc3nccs3)nc2c1	.	0.56	.	.	.	.	.	.
O=C(CC1C(=O)N(c2ccccc2)C(=O)N1C1CCCCC1)Nc1ccccc1 (centres undefined)	-13	0.21	-13	-2	9	6	.	.
CCCc1[nH]nc2c1C(c1ccc(O)c(OC)c1)C(C#N)=C(N)O2 (centres undefined)	0	.	109*	20*	9	1	-3	-46	FAK inh conf=0
COc1ccc([C@H]2/C=C\CN(C(=O)c3ccccc3)[C@@H](C)C(=O)N2Cc2ccc(F)cc2)cc1	.	-0.88	.	.	.	.	.	.
COc1ccc(/C=C(/C#N)c2cccnc2)cc1OC	.	0.64	.	.	.	.	.	.
